# Test results from ChEMBL document CHEMBL5500411, “Discovery of Dual MER/AXL Kinase Inhibitors as Bifunctional Small Molecules for Inhibiting Tumor Growth and Enhancing Tumor Immune Microenvironment” (J Med Chem, 2024).
# Experiments:
# [1] = Volume of distribution at steady state in male ICR mouse at 2 mg/kg, iv measured after 24 hrs by LC-MS/MS analysis; type: ADME, organism-based; settings: in vivo
# Method in brief: (§1)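 Male ICR mice (25–35 g) given one iv or oral dose of 2, 3 or 10 mg/kg. Vehicles were PEG400/DMA (80/20) for both routes, or DMSO/CrEL/D5W (5/5/90) iv and 1% CMC + 0.5% Tween80 oral. Plasma was taken by cardiac puncture at 0–24 h, three mice per time point. Parent drug was measured by LC-MS/MS and analysed noncompartmentally. DNAUC = AUC(0–inf)/dose.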
# [2] = Toxicity in BALB/c mouse implanted with mouse 4T1 cells assessed as body weight loss at 50 mg/kg, po administered once a day with five days on and two days off; type: organism-based; settings: in vivo
# Method in brief: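 Female Balb/c mice aged 6–7 weeks implanted with 4T1 cells (1 million in matrigel/medium) in the fourth left mammary fat pad. Treatment started near 50–60 mm³: 50 mg/kg oral QD on a five-on/two-off schedule. Body weight was measured weekly. n = 8–9 per group.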
# [3] = Toxicity in immunodeficient NOD/SCID mouse xenografted with MER/AXL overexpressing human MDA-MB-231 cells assessed as body weight loss at 50 mg/kg, po administered once a day with five days on and two days off; type: organism-based; settings: in vivo
# [4] = Toxicity in immunocompetent female C57BL/6 mouse implanted with mouse MC-38 cells assessed as body weight loss at 50 mg/kg, po administered once a day with five days on and two days off; type: organism-based; settings: in vivo
# Method in brief: (§2)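 Syngeneic models in female C57BL/6 mice aged 6–7 weeks: MC38 (10⁵ cells) or Hepa1–6 (10⁶ cells) injected subcutaneously into the left flank. Oral dosing on a five-on/two-off schedule: MC38 at 50 mg/kg QD or BID for 3 weeks, Hepa1–6 at 30 mg/kg QD. Body weight was recorded weekly. n = 8–9 per group.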
# [5] = Toxicity in ICR mouse at 10 to 100 mg/kg administered for 14 days; type: organism-based; settings: in vivo, 336 h, dose 10-100 mg/kg, time 14 day
# [6] = Toxicity in immunocompetent female C57BL/6 mouse implanted with mouse MC-38 cells assessed as body weight loss at 50 mg/kg, po administered twice a day with five days on and two days off for 3 weeks; type: organism-based; settings: in vivo, 504 h; method in brief: as §2
# [7] = Toxicity in immunocompetent female C57BL/6 mouse implanted with mouse MC-38 cells assessed as body weight loss at 50 mg/kg, po administered once a day with five days on and two days off for 3 weeks; type: organism-based; settings: in vivo, 504 h; method in brief: as §2
# [8] = Toxicity in ICR mouse assessed as decrease in creatinine level at 30 to 100 mg/kg administered for 14 days; type: organism-based; settings: in vivo, 336 h, dose 30-100 mg/kg, time 14 day
# [9] = Toxicity in immunocompetent female C57BL/6 mouse implanted with mouse Hepa1-6 cells assessed as body weight loss at 30 mg/kg, po administered once a day with five days on and two days off; type: organism-based; settings: in vivo; method in brief: as §2
# [10] = Dose normalized AUC (0 to infinity) in male ICR mouse at 10 mg/kg, po measured after 24 hrs by LC-MS/MS analysis; type: ADME, organism-based; settings: in vivo; method in brief: as §1
# [11] = Dose normalized AUC (0 to infinity) in male ICR mouse at 2 mg/kg, iv measured after 24 hrs by LC-MS/MS analysis; type: ADME, organism-based; settings: in vivo; method in brief: as §1
# [12] = biological target: Epidermal growth factor receptor (Homo sapiens) (UniProt P00533); experiment: Inhibition of wildtype EGFR (unknown origin) at 1 uM by kinase Glo assay relative to control
# Chain of Epidermal growth factor receptor (Homo sapiens) (P00533 whole entry): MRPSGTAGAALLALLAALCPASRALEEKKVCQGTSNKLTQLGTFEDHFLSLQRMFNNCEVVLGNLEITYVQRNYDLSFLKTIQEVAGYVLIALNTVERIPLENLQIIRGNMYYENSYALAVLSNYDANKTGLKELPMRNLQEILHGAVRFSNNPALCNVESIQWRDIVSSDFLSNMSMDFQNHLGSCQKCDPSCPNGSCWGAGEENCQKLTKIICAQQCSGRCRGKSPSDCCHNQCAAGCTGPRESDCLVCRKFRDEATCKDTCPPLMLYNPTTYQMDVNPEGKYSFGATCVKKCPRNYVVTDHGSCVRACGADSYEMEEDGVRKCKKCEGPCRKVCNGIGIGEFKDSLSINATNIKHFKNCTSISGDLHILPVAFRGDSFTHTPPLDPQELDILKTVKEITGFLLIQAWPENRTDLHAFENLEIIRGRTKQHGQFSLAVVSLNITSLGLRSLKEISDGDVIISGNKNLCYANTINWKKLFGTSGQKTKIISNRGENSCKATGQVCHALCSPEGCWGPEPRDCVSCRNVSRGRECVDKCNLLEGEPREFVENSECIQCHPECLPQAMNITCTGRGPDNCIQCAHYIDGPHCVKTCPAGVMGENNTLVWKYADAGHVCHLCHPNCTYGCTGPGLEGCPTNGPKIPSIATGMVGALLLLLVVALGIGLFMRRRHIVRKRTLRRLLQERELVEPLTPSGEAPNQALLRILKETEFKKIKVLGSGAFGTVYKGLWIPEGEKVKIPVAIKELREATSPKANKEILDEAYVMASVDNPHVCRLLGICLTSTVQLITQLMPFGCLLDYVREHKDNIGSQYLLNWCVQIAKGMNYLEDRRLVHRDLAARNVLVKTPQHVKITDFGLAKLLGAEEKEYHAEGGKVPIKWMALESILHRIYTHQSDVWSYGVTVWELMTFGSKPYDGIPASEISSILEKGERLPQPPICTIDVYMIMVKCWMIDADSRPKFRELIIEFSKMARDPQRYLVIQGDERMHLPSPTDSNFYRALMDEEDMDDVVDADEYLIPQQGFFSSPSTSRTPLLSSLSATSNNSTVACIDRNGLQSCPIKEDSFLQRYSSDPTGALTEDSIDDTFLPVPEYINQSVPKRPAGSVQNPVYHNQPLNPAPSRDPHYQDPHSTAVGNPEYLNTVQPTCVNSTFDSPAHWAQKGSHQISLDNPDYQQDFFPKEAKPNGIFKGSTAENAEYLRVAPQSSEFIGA
# Method in brief: (§3)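 In-house Kinase-Glo luminescence assay on wild-type and T790M/L858R EGFR. Values are the mean of at least two independent experiments.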
# [13] = system: Epidermal growth factor receptor (Homo sapiens), P00533 [L858R,T790M]; experiment: Inhibition of EGFR T790M/L858R double mutant (unknown origin) at 1 uM by kinase Glo assay relative to control; method in brief: as §3
# Chain of Epidermal growth factor receptor (Homo sapiens), P00533 [L858R,T790M] (P00533 whole entry T790M/L858R, looked up): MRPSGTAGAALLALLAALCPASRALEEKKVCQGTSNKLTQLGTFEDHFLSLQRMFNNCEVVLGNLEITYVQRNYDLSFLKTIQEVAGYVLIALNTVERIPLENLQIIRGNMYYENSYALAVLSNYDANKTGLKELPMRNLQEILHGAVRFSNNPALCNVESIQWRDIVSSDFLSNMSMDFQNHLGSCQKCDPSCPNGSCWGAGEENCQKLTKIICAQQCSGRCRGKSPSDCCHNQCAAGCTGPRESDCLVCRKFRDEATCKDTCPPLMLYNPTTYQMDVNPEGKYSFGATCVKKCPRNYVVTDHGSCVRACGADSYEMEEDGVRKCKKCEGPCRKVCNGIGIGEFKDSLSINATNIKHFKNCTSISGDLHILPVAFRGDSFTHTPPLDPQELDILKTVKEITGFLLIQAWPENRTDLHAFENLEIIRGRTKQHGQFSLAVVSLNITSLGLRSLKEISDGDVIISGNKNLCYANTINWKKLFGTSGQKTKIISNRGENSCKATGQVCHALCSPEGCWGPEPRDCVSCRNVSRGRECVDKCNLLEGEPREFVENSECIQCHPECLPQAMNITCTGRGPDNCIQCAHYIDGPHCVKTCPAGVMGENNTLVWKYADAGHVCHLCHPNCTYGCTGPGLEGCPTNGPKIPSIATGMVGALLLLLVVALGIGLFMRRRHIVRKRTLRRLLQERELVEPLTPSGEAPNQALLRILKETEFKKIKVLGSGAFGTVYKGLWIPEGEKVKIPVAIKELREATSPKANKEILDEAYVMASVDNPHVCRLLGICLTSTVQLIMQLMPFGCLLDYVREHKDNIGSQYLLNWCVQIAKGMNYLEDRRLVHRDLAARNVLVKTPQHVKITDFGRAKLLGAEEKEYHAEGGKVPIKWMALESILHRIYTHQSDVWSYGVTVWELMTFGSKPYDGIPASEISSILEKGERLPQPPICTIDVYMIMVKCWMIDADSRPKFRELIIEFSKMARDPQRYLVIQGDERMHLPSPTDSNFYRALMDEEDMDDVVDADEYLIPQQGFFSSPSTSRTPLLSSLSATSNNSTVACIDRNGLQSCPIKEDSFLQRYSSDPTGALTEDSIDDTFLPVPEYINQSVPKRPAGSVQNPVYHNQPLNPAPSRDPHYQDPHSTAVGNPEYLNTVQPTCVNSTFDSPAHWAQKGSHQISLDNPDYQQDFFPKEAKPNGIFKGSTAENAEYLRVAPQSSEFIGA
# [14] = biological target: Tyrosine-protein kinase receptor UFO (Homo sapiens) (UniProt P30530); experiment: Inhibition of AXL (unknown origin) at 1 uM preincubated for 15 mins followed by substrate and ATP addition and measured after 3 hrs by ADP-Glo kinase assay relative to control; settings: time 195.0 min
# Chain of Tyrosine-protein kinase receptor UFO (Homo sapiens) (P30530 whole entry): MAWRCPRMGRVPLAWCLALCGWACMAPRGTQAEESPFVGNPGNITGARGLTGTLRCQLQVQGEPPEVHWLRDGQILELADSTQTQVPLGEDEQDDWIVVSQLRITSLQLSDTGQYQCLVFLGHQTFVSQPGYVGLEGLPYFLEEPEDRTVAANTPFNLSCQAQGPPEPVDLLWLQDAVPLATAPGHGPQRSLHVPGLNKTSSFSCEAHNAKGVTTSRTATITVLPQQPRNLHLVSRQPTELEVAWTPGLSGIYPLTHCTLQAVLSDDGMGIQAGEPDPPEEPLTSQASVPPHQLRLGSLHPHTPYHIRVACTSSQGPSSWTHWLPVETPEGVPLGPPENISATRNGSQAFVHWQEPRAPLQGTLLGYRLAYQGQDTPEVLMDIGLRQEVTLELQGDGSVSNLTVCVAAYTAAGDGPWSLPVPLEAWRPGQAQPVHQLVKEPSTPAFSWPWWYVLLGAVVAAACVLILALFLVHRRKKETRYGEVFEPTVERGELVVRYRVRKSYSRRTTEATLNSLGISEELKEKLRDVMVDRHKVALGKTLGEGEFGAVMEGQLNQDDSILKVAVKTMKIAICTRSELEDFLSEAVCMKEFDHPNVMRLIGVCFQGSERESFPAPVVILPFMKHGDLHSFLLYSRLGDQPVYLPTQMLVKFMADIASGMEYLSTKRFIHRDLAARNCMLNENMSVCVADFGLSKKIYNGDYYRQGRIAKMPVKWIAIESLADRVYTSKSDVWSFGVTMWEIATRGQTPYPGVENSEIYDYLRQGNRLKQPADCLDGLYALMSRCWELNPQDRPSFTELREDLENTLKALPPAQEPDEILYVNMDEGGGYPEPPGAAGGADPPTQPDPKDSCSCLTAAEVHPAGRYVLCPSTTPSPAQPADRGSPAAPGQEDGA
# [15] = biological target: T1, Tyrosine-protein kinase Mer (Homo sapiens) (UniProt Q12866); experiment: Inhibition of MER (unknown origin) at 1 uM preincubated for 15 mins followed by substrate and ATP addition and measured after 3 hrs by ADP-Glo kinase assay relative to control; settings: time 195.0 min
# T1 sequence (whole entry): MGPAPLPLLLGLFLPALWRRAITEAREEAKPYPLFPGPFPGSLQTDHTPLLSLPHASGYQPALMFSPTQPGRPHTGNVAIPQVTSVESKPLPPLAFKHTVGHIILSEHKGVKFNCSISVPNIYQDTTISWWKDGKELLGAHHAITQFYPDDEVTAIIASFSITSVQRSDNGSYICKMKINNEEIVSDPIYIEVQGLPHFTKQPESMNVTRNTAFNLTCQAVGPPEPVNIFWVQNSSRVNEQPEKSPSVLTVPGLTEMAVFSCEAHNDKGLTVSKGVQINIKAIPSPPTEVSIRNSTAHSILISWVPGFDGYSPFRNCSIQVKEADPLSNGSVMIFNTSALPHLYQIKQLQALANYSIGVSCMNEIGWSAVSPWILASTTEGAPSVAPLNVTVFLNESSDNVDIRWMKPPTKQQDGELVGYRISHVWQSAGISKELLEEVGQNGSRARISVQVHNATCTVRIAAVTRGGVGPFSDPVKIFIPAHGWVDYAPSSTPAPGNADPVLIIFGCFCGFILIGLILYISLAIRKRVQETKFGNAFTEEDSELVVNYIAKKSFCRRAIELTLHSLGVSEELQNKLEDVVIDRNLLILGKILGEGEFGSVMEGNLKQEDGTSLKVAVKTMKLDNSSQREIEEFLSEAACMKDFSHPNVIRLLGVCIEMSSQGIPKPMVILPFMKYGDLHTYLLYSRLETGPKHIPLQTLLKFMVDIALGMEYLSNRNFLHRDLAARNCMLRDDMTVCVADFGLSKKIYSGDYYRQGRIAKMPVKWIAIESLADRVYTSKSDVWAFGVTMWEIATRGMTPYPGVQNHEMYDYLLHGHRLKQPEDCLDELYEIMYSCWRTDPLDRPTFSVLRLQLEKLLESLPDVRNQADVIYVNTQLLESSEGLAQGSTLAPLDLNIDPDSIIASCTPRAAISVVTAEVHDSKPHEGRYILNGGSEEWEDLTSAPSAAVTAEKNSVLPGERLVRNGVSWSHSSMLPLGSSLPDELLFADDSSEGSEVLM
# [16] = biological target: T2, Tyrosine-protein kinase Mer (Homo sapiens, UniProt Q12866); experiment: Inhibition of MER (unknown origin) by KINOMEScan assay
# T2 sequence (Q12866 whole entry): T1 sequence (whole entry)
# [17] = Toxicity in ICR mouse assessed as decrease in creatinine level at 100 mg/kg administered for 14 days; type: organism-based; settings: in vivo, 336 h, time 14 day
# MDA-MB-231 [18] = experiment: Antitumor activity against MER/AXL overexpressing human MDA-MB-231 cells xenografted in immunodeficient NOD/SCID mouse model assessed as tumor growth inhibition at 25 mg/kg, po administered twice a day with five days on and two days off for 4 weeks in presence of bemcentinib relative to control; type: functional; settings: MDA-MB-231, 672 h, read-out: TGI
# Method in brief: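 MDA-MB-231 cells (5 million, 1:1 matrigel/medium) implanted in 6–7-week-old female NOD/SCID mice. Dosing began at about 150 mm³ mean tumor volume: 25 mg/kg oral BID on a five-on/two-off schedule for 4 weeks, given alone or in combination.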
# MDA-MB-231 [19] = experiment: Antitumor activity against MER/AXL overexpressing human MDA-MB-231 cells xenografted in immunodeficient NOD/SCID mouse model assessed as tumor growth inhibition at 25 mg/kg, po administered twice a day with five days on and two days off for 4 weeks relative to control; type: functional; settings: MDA-MB-231, 672 h, read-out: TGI
# Method in brief: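 Female NOD/SCID mice (6–7 weeks old) were given 5 million Mycoplasma-free MDA-MB-231 cells in 1:1 matrigel/medium, implanted subcutaneously. After randomization at about 150 mm³ average tumor volume, mice got oral drug or vehicle, BID, FOTO, for 4 weeks, n = 8 per group. Caliper volumes (L×W×W/2) were measured weekly. %TGI = [1 − ΔT/ΔC]×100, with Δ taken from day 0.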
# MDA-MB-231 [20] = experiment: Antitumor activity against MER/AXL overexpressing human MDA-MB-231 cells xenografted in immunodeficient NOD/SCID mouse model assessed as tumor growth inhibition at 25 mg/kg, po administered twice a day with five days on and two days off for 4 weeks in presence of (1r,4r)-4-(2-(butylamino)-5-(4-((4-methylpiperazin-1-yl)methyl)phenyl)-7H-pyrrolo[2,3-d]pyrimidin-7-yl)cyclohexan-1-ol relative to …; type: functional; settings: MDA-MB-231, 672 h, read-out: TGI
# [21] = Dose normalized AUC (0 to infinity) in male ICR mouse at 3 mg/kg, po measured after 24 hrs by LC-MS/MS analysis; type: ADME, organism-based; settings: in vivo; method in brief: as §1
# [22] = Dose normalized AUC (0 to infinity) in male ICR mouse at 3 mg/kg, iv measured after 24 hrs by LC-MS/MS analysis; type: ADME, organism-based; settings: in vivo; method in brief: as §1
# [23] = Toxicity in immunocompetent female C57BL/6 mouse implanted with mouse MC-38 cells assessed as body weight loss at 25 to 50 mg/kg, po administered twice a day with five days on and two days off for 3 weeks; type: organism-based; settings: in vivo, 504 h, dose 25-50 mg/kg
# Method in brief: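 Female C57BL/6 mice aged 6–7 weeks bearing subcutaneous MC38 (10⁵ cells) tumors, treated from 50–60 mm³. Dosing was 25 or 50 mg/kg oral BID on a five-on/two-off schedule for 3 weeks. Body weight was recorded weekly. n = 8 per group.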
smiles,measurement,setting,value
CN(C)Cc1cccc(-c2c(-c3cnn(C)c3)oc3ncnc(Oc4ccc(NC(=O)c5cccn(-c6ccc(F)cc6)c5=O)cc4)c23)c1,Vdss,[1],52 L/kg
same,Activity,[2],Non-Toxic
same,Activity,[3],Non-Toxic
same,Activity,[4],Non-Toxic
same,Activity,[5],Non-Toxic
same,Activity,[6],Non-Toxic
same,Activity,[7],Non-Toxic
same,Activity,[8],Toxic
same,Activity,[9],Non-Toxic
Cn1cc(-c2oc3ncnc(Oc4ccc(NC(=O)c5cccn(-c6ccc(F)cc6)c5=O)cc4)c3c2-c2cccc(N3CCNCC3)c2)cn1,AUC/dose,[10],2.6 ng.hr/ml per mg/kg
same,AUC/dose,[11],454.5 ng.hr/ml per mg/kg
Nc1cccc(-c2c(-c3ccccc3)oc3ncnc(Nc4ccc(NC(=O)C5(C(=O)Nc6ccc(F)cc6)CC5)cc4)c23)c1,inhibition,[12],1%
same,inhibition,[13],-4%
same,inhibition,[14],92%
same,inhibition,[15],19%
Cn1cc(-c2oc3ncnc(Oc4ccc(NC(=O)c5cccn(-c6ccc(F)cc6)c5=O)cc4)c3c2-c2cccc(CN)c2)cn1,AUC/dose,[11],483 ng.hr/ml per mg/kg
Cc1ccc(C(=O)Nc2ccc(Oc3cc4cnn(C)c4cc3-c3cn[nH]c3)c(F)c2)c(=O)n1-c1ccc(F)cc1 [MERESTINIB],IC50,[16],800 pM
COc1cc2nccc(Oc3ccc(NC(=O)c4cc5c(n(-c6ccccc6)c4=O)CCCC5=O)nc3)c2cc1OC [TAMNORZATINIB],Activity,[2],Non-Toxic
same,Activity,[3],Non-Toxic
same,Activity,[4],Non-Toxic
same,Activity,[17],Toxic
same,Activity,[9],Non-Toxic
CCCCNc1ncc2c(-c3ccc(CN4CCN(C)CC4)cc3)cn([C@H]3CC[C@H](O)CC3)c2n1,inhibition in vivo at 25 mg/kg,MDA-MB-231 [18],52.4%
same,inhibition in vivo at 25 mg/kg,MDA-MB-231 [19],15.9%
CN1CCN(c2cccc(-c3c(-c4cnn(C)c4)oc4ncnc(Oc5ccc(NC(=O)c6cccn(-c7ccc(F)cc7)c6=O)cc5)c34)c2)CC1,AUC/dose,[10],32.8 ng.hr/ml per mg/kg
same,AUC/dose,[11],221 ng.hr/ml per mg/kg
O=C(Nc1ccc(F)cc1)C1(C(=O)Nc2ccc(Oc3ncnc4oc(-c5ccccc5)cc34)cc2)CC1,inhibition,[12],4%
same,inhibition,[13],1%
same,inhibition,[14],53%
same,inhibition,[15],4%
Nc1cccc(-c2c(-c3ccccc3)oc3ncnc(Oc4ccc(NC(=O)C5(C(=O)Nc6ccc(F)cc6)CC5)cc4)c23)c1,inhibition,[12],0%
same,inhibition,[13],-9%
same,inhibition,[14],100%
same,inhibition,[15],71%
O=C(Nc1ccc(F)cc1)C1(C(=O)Nc2ccc(Oc3ncnc4oc(-c5ccccc5)c(-c5ccccc5)c34)cc2)CC1,inhibition,[12],3%
same,inhibition,[13],2%
same,inhibition,[14],98%
same,inhibition,[15],41%
Nc1cccc(-c2c(-c3ccccc3)oc3ncnc(Oc4ccc(NC(=S)NC(=O)Cc5ccccc5)cc4)c23)c1,inhibition,[12],1%
same,inhibition,[13],-6%
same,inhibition,[14],95%
same,inhibition,[15],9%
Nc1nc(Nc2ccc3c(c2)CC[C@@H](N2CCCC2)CC3)nn1-c1cc2c(nn1)-c1ccccc1CCC2 [BEMCENTINIB],inhibition in vivo at 25 mg/kg,MDA-MB-231 [19],7.7%
same,inhibition in vivo at 25 mg/kg,MDA-MB-231 [20],52.4%
CNc1cccc(-c2c(-c3cnn(C)c3)oc3ncnc(Oc4ccc(NC(=O)c5cccn(-c6ccc(F)cc6)c5=O)cc4)c23)c1,AUC/dose,[10],15.3 ng.hr/ml per mg/kg
same,AUC/dose,[11],3330.5 ng.hr/ml per mg/kg
Cn1cc(-c2oc3ncnc(Oc4ccc(NC(=O)c5cccn(-c6ccc(F)cc6)c5=O)cc4)c3c2-c2cccc(N)c2)cn1,AUC/dose,[21],764 ng·h/mL
same,AUC/dose,[22],3985.3 ng·h/mL
same,Activity,[6],Non-Toxic
same,Activity,[23],Non-Toxic
same,Activity,[7],Non-Toxic
